Here are results for two molecules from ChEMBL document CHEMBL1125823, “2-Phenylindole-linked [2-(aminoalkyl)pyridine]dichloroplatinum(II): complexes with a selective action on estrogen receptor positive mammary tumors” (1991).

In test [1] the test system is MCF7. The test is described as follows: Effect on Estrogen receptor positive MCF-7 human breast cancer cell proliferation at 5x10E-6M. The test is classed as functional. The gist of the method:
(§1)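 MCF-7 cells were kept in MEM with 5% charcoal-treated newborn calf serum and phenol red for 2 weeks, then about 2×10^4 cells were plated per well. Compounds in 0.1% DMF were added 2 days later and renewed on day 4; DMF alone served as control. Coulter cell counts were taken on day 5; mean of six dishes ± SD; % T/C.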

Test [2] concerns the target T1, Estrogen receptor (Mus musculus) (UniProt O08537+P19785). The test is described as follows: Uterotrophic effect in mice as relative uterine weight(mg) at 150 ug (control = […]+/-1.7). Type of test: functional, tissue-based.
Test [3] deals with MCF7. The test is described as follows: Effect on Estrogen receptor positive MCF-7 human breast cancer cell proliferation at 1x10E-6M. Type of test: functional. The gist of the method: as §1
Test [4] deals with MCF7. The test is described as follows: Effect on [3H]thymidine incorporation into estrogen receptor positive MCF-7 human breast cancer cells at 1*10^-6 M (control = 10.6+/-1.9). Type of test: functional. A digest of the protocol:
(§2)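 MCF-7 cells were grown in MEM with charcoal-treated 5% newborn calf serum and phenol red, then treated with compounds in 0.1% DMF (renewed on day 4) alongside DMF controls. They were labeled 3 days later with 1 µCi [³H]thymidine per well for 2 h, and incorporated radioactivity per dish was measured; mean of six dishes ± SD; % T/C.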
A general note: Incorporation of labelled thymidine or its analogues reports DNA synthesis.

The subject of test [5] is MCF7. The test is described as follows: Effect on [3H]thymidine incorporation into estrogen receptor positive MCF-7 human breast cancer cells at 1x10E-6M. The test is classed as functional. The gist of the method:
as §2

Test [6] relates to MCF7. The test is described as follows: Effect on Estrogen receptor positive MCF-7 human breast cancer cell proliferation at 5x10E-6M (control = 25.4+/-3.1). Type of test: functional. A digest of the protocol: as §1
Test [7] deals with T1, Estrogen receptor (Mus musculus). The test is described as follows: Anti-uterotrophic effect in mice as relative uterine weight(mg) at 150 ug. The test is classed as functional. The gist of the method:
(§3)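 Immature mice received the compound sc per animal on three consecutive days, alone or with 0.4 µg estrone per animal per day. Uteri were taken 24 h after the last injection, Bouin-fixed, dried at 100 °C for 24 h and weighed. Relative uterus weight = dry weight (mg)/body weight (g) × 100; mean of 6-10 animals ± SD; Mann-Whitney U test.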

The subject of test [8] is MCF7. The test is described as follows: Effect on [3H]thymidine incorporation into estrogen receptor positive MCF-7 human breast cancer cells at 5x10E-6M. The test is classed as functional. The gist of the method: (§4)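 MCF-7 cells in improved MEM with glutamine, gentamycin and 5% newborn calf serum, switched to charcoal-treated serum two weeks ahead; phenol red present; 37 °C, 5% CO2. About 2×10^4 cells plated per well; compound in 0.1% DMF added 2 days later, renewed on day 4; labelled 3 days later with 1 μCi [3H]thymidine per well for 2 h; cpm/dish, mean of six dishes ± SD.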

In test [9] the target is T1, Estrogen receptor (Mus musculus). The test is described as follows: Percent inhibition of estrone stimulated uterotrophic effect in mice at 150 ug. Type of test: functional. The gist of the method: (§5)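 Immature mice given test compound per animal sc on three consecutive days together with 0.4 μg estrone/animal/day. Killed 24 h after last injection; uteri fixed in Bouin, dried 100 °C 24 h and weighed. Inhibition = 100 − [(W_S,T − W_V)/(W_S − W_V) × 100] using relative uterus weights; 6-10 animals; Wilcoxon-Mann-Whitney U test.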

For test [10] the target is unchanged. The test is described as follows: Anti-uterotrophic effect in mice as relative uterine weight(mg) at 15 ug. Type of test: functional. A digest of the protocol:
as §3

Test [11] concerns MCF7. The test is described as follows: Effect on [3H]thymidine incorporation into estrogen receptor positive MCF-7 human breast cancer cells at 5*10e-6 M (control = 10.6+/-1.9). The test is classed as functional. A digest of the protocol:
as §4

Test [12] has as its target T1, Estrogen receptor (Mus musculus). The test is described as follows: Uterotrophic effect in mice as relative uterine weight(mg) at 15 ug (control = […]+/-1.7). Type of test: functional, tissue-based.
Test [13] has as its system MCF7. The test is described as follows: Effect on Estrogen receptor positive MCF-7 human breast cancer cell proliferation at 1x10E-6M (control = 25.4+/-3.1). The test is classed as functional. A digest of the protocol:
as §1

The target in test [14] is T1, Estrogen receptor (Mus musculus). The test is described as follows: Percent inhibition of estrone stimulated uterotrophic effect in mice at 15 ug. The test is classed as functional. The gist of the method:
as §5

Test [15] has as its system MCF7. The test is described as follows: Effect on [3H]-thymidine incorporation into estrogen receptor positive MCF-7 human breast cancer cells at 5x10E-7M (control = 42.6+/-2.8). The test is classed as functional. A digest of the protocol: as §2
The test system of test [16] is MCF7. The test is described as follows: Effect on Estrogen receptor positive MCF-7 human breast cancer cell proliferation at 1x10E-6M (control = 63.8+/-9.0). Type of test: functional. The gist of the method: as §1
The target of test [17] is T1, Estrogen receptor (Mus musculus). The test is described as follows: Uterotrophic effect in mice as relative uterine weight(mg) at 150 ug (control = 12.3+/-3.7). Type of test: functional, tissue-based. The gist of the method:
(§6)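 Immature mice dosed sc per animal on three consecutive days; vehicle controls. Killed and weighed 24 h after last injection; uteri fixed in Bouin solution 2 h, washed with alcoholic LiCl, dried at 100 °C for 24 h. Relative uterus weight = uterine dry weight (mg)/body weight (g) × 100; mean of 6-10 animals ± SD.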

Test [18] has the same target. The test is described as follows: Uterotrophic effect in mice as relative uterine weight(mg) at 15 ug (control = 12.3+/-3.7). Type of test: functional, tissue-based. The gist of the method:
as §6

For test [19], the system named is MCF7. The test is described as follows: Effect on [3H]thymidine incorporation into estrogen receptor positive MCF-7 human breast cancer cells at 5x10E-6M (control = 42.6+/-2.8). Type of test: functional. A digest of the protocol: as §4
Test [20] has as its system MCF7. The test is described as follows: Effect on Estrogen receptor positive MCF-7 human breast cancer cell proliferation at 5x10E-7M. The test is classed as functional. The gist of the method:
as §1

Test [21] relates to MCF7. The test is described as follows: Effect on Estrogen receptor positive MCF-7 human breast cancer cell proliferation at 5x10E-7M (control = 63.8+/-9.0). Type of test: functional. A digest of the protocol:
as §1

In test [22] the test system is MCF7. The test is described as follows: Effect on [3H]thymidine incorporation into estrogen receptor positive MCF-7 human breast cancer cells at 1x10E-6M (control = 42.6+/-2.8). Type of test: functional. A digest of the protocol:
as §2

Test [23] concerns MCF7. The test is described as follows: Effect on Estrogen receptor positive MCF-7 human breast cancer cell proliferation at 5x10E-6M (control = 63.8+/-9.0). Type of test: functional. The gist of the method: as §1
Test [24] concerns MCF7. The test is described as follows: Effect on [3H]thymidine incorporation into estrogen receptor positive MCF-7 human breast cancer cells at 5x10E-7M.

T1 sequence (O08537 whole entry, looked up): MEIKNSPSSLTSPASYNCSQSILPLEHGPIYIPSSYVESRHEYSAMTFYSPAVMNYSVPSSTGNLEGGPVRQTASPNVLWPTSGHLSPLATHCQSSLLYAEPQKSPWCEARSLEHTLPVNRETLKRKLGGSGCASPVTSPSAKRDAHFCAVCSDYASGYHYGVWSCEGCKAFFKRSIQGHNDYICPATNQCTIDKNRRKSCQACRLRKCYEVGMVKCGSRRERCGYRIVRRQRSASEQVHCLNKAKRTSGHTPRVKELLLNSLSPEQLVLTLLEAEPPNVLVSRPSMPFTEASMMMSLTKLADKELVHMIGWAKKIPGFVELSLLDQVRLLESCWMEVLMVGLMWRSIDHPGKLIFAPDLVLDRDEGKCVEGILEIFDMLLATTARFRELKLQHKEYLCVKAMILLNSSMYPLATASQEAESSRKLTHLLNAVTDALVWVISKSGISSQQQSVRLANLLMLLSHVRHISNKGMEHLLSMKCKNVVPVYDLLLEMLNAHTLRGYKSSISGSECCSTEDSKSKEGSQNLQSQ
T1 sequence (P19785 whole entry, looked up): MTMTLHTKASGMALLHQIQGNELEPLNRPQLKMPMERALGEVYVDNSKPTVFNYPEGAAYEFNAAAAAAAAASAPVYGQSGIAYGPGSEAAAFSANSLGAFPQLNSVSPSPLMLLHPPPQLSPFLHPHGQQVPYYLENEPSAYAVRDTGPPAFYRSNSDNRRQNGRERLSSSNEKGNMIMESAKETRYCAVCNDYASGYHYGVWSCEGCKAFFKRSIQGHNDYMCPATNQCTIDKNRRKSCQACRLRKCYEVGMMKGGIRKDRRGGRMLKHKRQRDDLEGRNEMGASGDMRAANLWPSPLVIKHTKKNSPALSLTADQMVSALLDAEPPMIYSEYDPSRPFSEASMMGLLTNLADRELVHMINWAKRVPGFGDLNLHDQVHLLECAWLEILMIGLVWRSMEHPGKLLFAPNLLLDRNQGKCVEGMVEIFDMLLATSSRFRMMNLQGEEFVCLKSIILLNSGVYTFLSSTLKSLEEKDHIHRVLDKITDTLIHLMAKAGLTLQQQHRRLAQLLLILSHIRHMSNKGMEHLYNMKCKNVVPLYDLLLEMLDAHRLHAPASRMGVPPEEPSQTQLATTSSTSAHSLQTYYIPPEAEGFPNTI

By T/C is commonly meant the result in the treated group divided by that in the control group, in per cent. What is called inhibition is the relative decrease from the control value, in per cent. Higher therefore signals a response far below the control. With `CCC(NCCCCCCn1c(-c2ccc(O)cc2)c(C)c2cc(O)ccc21)c1ccccn1` (configuration not stated), the T/C was 54% with MCF7 [1], 77% in the test with MCF7 [3], 99% in the test with MCF7 [5] and 79% in the test with MCF7 [8]. The Relative uterus weight is 26 mg in test [2], 30.5 mg in test [7], 32.8 mg in test [10] and 14.7 mg in test [12]. Also, the Activity in the test with MCF7 [4] was found to be 10500; with MCF7 [11] it was 8400. For the same molecule, the Cell no/dish in the test on MCF7 [6] was found to be 137000; in the test with MCF7 [13], 195000. In addition, the inhibition in [9] amounted to 51%; in [14], 42%.

On to `Cc1c(-c2ccc(O)cc2)n(CCCCCCCNCc2ccccn2)c2ccc(O)cc12`, for which the T/C is listed as 23% in the test on MCF7 [1]; 41% in the test on MCF7 [3]; 27% with MCF7 [5]; 58% with MCF7 [20]; 5% in the test on MCF7 [8]; 34% with MCF7 [24]. The “[3H] thymidinecpm/dish” value in the test with MCF7 [15] was 14500. Moreover, the Cell no/dish is given as 264000 with MCF7 [16], 369000 in the test with MCF7 [21] and 146000 with MCF7 [23]. Also, the Relative uterus weight in test [17] amounted to 19 mg; in test [7], 29.4 mg; in [18] it was 15.2 mg; in test [10] it was 41.9 mg. For the same molecule, the values for the Activity in the test with MCF7 [19] and in the test with MCF7 [22] were 2200 and 11300, respectively. The inhibition turned out to be 48% in test [9] and 11% in test [14].
